In brackets after ≈: the same amount, converted by molar mass.
Legend:
Nakaseomyces glabratus [1] = assay: Antifungal activity against Candida glabrata isolate 21900 expressing Fks1p D632G mutant and wild type Fks2p by CLSI method; assay type: functional
[2] = Inhibition of Candida glabrata isolate 3168 wild type 1,3-beta-D-glucan synthase; parameters: species or system Nakaseomyces glabratus
Outline: (§1)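 Cells grown in YPD broth at 35°C with vigorous shaking to early stationary phase. Membrane protein extracted and glucan synthase partially purified by product entrapment. Filtration polymerization assay measured [3H]glucose incorporation into product, started by adding enzyme. Echinocandin serial dilutions spanned 0.01–10,000 ng/ml, with 1% DMSO controls for anidulafungin. IC50 from variable-slope sigmoidal fit.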

[3] = molecular target: 1,3-beta-glucan synthase component FKS1 (Candida glabrata, UniProt E2GKZ4, S629P); assay: Inhibition of Candida glabrata isolate 5847 1,3-beta-D-glucan synthase Fks1p S629P mutant/wild type Fks2p; parameters: species or system Nakaseomyces glabratus; outline: as §1
[4] = Inhibition of Candida glabrata isolate 218 wild type 1,3-beta-D-glucan synthase; parameters: species or system Nakaseomyces glabratus; outline: as §1
[5] = molecular target: 1,3-beta-glucan synthase component FKS1 (Candida glabrata, UniProt E2GKZ4, D632G); assay: Inhibition of Candida glabrata isolate 21900 1,3-beta-D-glucan synthase Fks1p D632G mutant/wild type Fks2p; parameters: species or system Nakaseomyces glabratus; outline: as §1
[6] = Inhibition of Candida glabrata isolate 42971 1,3-beta-D-glucan synthase Fks1p D632Y mutant/Fks2p R1377STOP mutant; parameters: species or system Nakaseomyces glabratus; outline: as §1
Nakaseomyces glabratus [7] = assay: Antifungal activity against Candida glabrata isolate 234 expressing wild type Fks1p and Fks2p F659V mutant by CLSI method in presence of 50% human serum; assay type: functional
Outline: (§2)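 Broth microdilution MIC per CLSI M27-A3 in RPMI 1640 supplemented with 50% serum. Caspofungin and micafungin stocks in sterile water; anidulafungin stock in 100% DMSO; stocks kept at −86°C.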

Nakaseomyces glabratus [8] = assay: Ratio of IC50 for Candida glabrata wild type 1,3-beta-glucan synthase to IC50 for Candida glabrata 1,3-beta-glucan synthase mutant
Nakaseomyces glabratus [9] = assay: Antifungal activity against Candida glabrata ATCC 90030 expressing wild type Fks1p and Fks2p by CLSI method; assay type: functional
Outline: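 Broth microdilution MIC per CLSI M27-A3 in RPMI 1640 medium, also run in RPMI 1640 with 50% serum. Wild-type control strain. Caspofungin and micafungin dissolved in sterile distilled water and anidulafungin in 100% DMSO; stock solutions stored at −86°C. Geometric means used to compare MICs.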

1,3-beta-glucan synthase [10] = molecular target: 1,3-beta-glucan synthase (Candida glabrata, UniProt F5BCZ9, F659S); assay: Inhibition of Candida glabrata isolate 41026 1,3-beta-D-glucan synthase wild type Fks1p/Fks2p F659S mutant; parameters: species or system Nakaseomyces glabratus; outline: as §1
Nakaseomyces glabratus [11] = assay: Antifungal activity against Candida glabrata isolate 5847 expressing Fks1p S629P mutant and wild type Fks2p by CLSI method; assay type: functional
Outline: (§3)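 Broth microdilution MIC per CLSI M27-A3 in RPMI 1640 medium without serum. Caspofungin and micafungin stocks in sterile water; anidulafungin stock in 100% DMSO; stocks kept at −86°C.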

1,3-beta-glucan synthase [12] = molecular target: 1,3-beta-glucan synthase (Candida glabrata, UniProt F5BCZ9, D666E); assay: Inhibition of Candida glabrata isolate 42031 1,3-beta-D-glucan synthase wild type Fks1p/Fks2p D666E mutant; parameters: species or system Nakaseomyces glabratus; outline: as §1
Nakaseomyces glabratus [13] = assay: Antifungal activity against Candida glabrata isolate 42971 expressing Fks1p D632Y mutant and Fks2p R1377STOP mutant by CLSI method; assay type: functional; outline: as §3
Nakaseomyces glabratus [14] = assay: Antifungal activity against Candida glabrata isolate 42971 expressing Fks1p D632Y mutant and Fks2p R1377STOP mutant by CLSI method in presence of 50% human serum; assay type: functional; outline: as §2
Nakaseomyces glabratus [15] = assay: Antifungal activity against Candida glabrata isolate 51916 expressing wild type Fks1p and Fks2p P667T mutant by CLSI method; assay type: functional; outline: as §3
Nakaseomyces glabratus [16] = assay: Antifungal activity against Candida glabrata isolate 42997 expressing Fks1p F625S mutant and wild type Fks2p by CLSI method in presence of 50% human serum; assay type: functional; outline: as §2
1,3-beta-glucan synthase [17] = molecular target: 1,3-beta-glucan synthase (Candida glabrata, UniProt F5BCZ9, S663P); assay: Inhibition of Candida glabrata isolate 3830 1,3-beta-D-glucan synthase wild type Fks1p/Fks2p S663P mutant; parameters: species or system Nakaseomyces glabratus; outline: as §1
Chain of 1,3-beta-glucan synthase (Candida glabrata, UniProt F5BCZ9, S663P) (F5BCZ9 entry or part of it S663P): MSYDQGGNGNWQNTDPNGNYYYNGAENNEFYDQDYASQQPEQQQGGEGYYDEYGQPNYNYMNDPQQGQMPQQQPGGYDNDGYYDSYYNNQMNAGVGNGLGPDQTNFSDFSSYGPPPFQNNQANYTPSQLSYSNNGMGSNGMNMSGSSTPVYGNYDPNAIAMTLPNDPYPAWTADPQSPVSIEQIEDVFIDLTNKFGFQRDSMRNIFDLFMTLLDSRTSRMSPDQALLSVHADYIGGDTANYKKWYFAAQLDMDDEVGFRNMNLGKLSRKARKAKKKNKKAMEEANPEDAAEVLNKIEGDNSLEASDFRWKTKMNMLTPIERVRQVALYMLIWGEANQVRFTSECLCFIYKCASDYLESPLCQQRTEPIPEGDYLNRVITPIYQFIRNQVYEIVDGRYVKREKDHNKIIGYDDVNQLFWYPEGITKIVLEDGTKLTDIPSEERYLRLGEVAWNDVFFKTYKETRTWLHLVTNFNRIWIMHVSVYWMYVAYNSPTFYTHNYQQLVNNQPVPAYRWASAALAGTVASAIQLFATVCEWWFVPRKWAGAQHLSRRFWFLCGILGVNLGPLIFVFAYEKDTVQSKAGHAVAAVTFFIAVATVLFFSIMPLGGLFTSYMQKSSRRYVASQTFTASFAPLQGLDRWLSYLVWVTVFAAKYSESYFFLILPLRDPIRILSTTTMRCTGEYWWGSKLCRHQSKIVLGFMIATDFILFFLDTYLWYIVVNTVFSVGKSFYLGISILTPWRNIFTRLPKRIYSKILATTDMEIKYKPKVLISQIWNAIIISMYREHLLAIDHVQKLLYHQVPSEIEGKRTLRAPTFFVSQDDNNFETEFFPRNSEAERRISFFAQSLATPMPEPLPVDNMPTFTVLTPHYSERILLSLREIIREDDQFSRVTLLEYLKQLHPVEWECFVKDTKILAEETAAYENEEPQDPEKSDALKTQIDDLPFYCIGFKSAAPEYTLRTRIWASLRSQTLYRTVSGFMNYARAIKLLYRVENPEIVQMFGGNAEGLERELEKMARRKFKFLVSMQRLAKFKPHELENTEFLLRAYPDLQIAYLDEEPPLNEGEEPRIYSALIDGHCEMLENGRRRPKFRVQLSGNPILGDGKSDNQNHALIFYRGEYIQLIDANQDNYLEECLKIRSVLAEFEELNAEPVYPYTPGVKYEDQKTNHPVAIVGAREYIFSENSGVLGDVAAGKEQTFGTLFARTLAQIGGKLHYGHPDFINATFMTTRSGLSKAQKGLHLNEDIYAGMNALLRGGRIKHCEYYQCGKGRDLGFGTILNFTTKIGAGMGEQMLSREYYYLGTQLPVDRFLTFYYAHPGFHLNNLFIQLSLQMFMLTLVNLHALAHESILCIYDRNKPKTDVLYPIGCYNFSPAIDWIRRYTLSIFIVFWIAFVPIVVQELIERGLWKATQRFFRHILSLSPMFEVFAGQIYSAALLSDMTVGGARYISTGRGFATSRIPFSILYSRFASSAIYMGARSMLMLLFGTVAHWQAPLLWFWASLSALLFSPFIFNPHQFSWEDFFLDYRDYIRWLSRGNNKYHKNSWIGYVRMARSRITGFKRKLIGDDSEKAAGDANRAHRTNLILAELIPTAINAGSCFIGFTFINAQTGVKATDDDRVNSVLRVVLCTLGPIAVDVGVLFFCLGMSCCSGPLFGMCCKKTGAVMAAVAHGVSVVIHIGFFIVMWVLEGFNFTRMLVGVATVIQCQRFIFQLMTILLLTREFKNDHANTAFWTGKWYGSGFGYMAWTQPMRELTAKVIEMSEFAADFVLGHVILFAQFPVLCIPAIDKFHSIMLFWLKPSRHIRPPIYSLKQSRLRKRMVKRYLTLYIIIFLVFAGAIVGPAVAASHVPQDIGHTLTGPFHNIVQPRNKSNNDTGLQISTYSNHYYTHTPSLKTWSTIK

Nakaseomyces glabratus [18] = assay: Antifungal activity against Candida glabrata isolate 42031 expressing wild type Fks1p and Fks2p D666E mutant by CLSI method; assay type: functional; outline: as §3
Nakaseomyces glabratus [19] = assay: Antifungal activity against Candida glabrata isolate 3168 expressing wild type Fks1p and Fks2p by CLSI method; assay type: functional; outline: as §3
Nakaseomyces glabratus [20] = assay: Antifungal activity against Candida glabrata isolate 42997 expressing Fks1p F625S mutant and wild type Fks2p by CLSI method; assay type: functional; outline: as §3
Nakaseomyces glabratus [21] = assay: Antifungal activity against Candida glabrata isolate 3830 expressing wild type Fks1p and Fks2p S663P mutant by CLSI method in presence of 50% human serum; assay type: functional; outline: as §2
Nakaseomyces glabratus [22] = assay: Antifungal activity against Candida glabrata isolate 5416 expressing wild type Fks1p and Fks2p W1375L mutant by CLSI method in presence of 50% human serum; assay type: functional; outline: as §2
Nakaseomyces glabratus [23] = assay: Antifungal activity against Candida glabrata isolate 3169 expressing Fks1p D632E mutant and wild type Fks2p by CLSI method; assay type: functional; outline: as §3
Nakaseomyces glabratus [24] = assay: Antifungal activity against Candida glabrata ATCC 90030 expressing wild type Fks1p and Fks2p by CLSI method in presence of 50% human serum; assay type: functional; outline: as §2
Nakaseomyces glabratus [25] = assay: Antifungal activity against Candida glabrata isolate 234 expressing wild type Fks1p and Fks2p F659V mutant by CLSI method; assay type: functional; outline: as §3
[26] = Inhibition of Candida glabrata ATCC 90030 wild type 1,3-beta-D-glucan synthase; parameters: species or system Nakaseomyces glabratus; outline: as §1
Nakaseomyces glabratus [27] = assay: Antifungal activity against Candida glabrata isolate 3168 expressing wild type Fks1p and Fks2p by CLSI method in presence of 50% human serum; assay type: functional; outline: as §2
Nakaseomyces glabratus [28] = assay: Antifungal activity against Candida glabrata isolate 51916 expressing wild type Fks1p and Fks2p P667T mutant by CLSI method in presence of 50% human serum; assay type: functional; outline: as §2
1,3-beta-glucan synthase [29] = molecular target: 1,3-beta-glucan synthase (Candida glabrata, UniProt F5BCZ9, F659V); assay: Inhibition of Candida glabrata isolate 234 1,3-beta-D-glucan synthase wild type Fks1p/Fks2p F659V mutant; parameters: species or system Nakaseomyces glabratus; outline: as §1
[30] = molecular target: 1,3-beta-glucan synthase component FKS1 (Candida glabrata, UniProt E2GKZ4, D632E); assay: Inhibition of Candida glabrata isolate 3169 1,3-beta-D-glucan synthase Fks1p D632E mutant/wild type Fks2p; parameters: species or system Nakaseomyces glabratus; outline: as §1
[31] = molecular target: 1,3-beta-glucan synthase component FKS1 (Candida glabrata, UniProt E2GKZ4, F625S); assay: Inhibition of Candida glabrata isolate 42997 1,3-beta-D-glucan synthase Fks1p F625S mutant/wild type Fks2p; parameters: species or system Nakaseomyces glabratus; outline: as §1
Chain of 1,3-beta-glucan synthase component FKS1 (Candida glabrata, UniProt E2GKZ4, F625S) (E2GKZ4 entry or part of it F625S): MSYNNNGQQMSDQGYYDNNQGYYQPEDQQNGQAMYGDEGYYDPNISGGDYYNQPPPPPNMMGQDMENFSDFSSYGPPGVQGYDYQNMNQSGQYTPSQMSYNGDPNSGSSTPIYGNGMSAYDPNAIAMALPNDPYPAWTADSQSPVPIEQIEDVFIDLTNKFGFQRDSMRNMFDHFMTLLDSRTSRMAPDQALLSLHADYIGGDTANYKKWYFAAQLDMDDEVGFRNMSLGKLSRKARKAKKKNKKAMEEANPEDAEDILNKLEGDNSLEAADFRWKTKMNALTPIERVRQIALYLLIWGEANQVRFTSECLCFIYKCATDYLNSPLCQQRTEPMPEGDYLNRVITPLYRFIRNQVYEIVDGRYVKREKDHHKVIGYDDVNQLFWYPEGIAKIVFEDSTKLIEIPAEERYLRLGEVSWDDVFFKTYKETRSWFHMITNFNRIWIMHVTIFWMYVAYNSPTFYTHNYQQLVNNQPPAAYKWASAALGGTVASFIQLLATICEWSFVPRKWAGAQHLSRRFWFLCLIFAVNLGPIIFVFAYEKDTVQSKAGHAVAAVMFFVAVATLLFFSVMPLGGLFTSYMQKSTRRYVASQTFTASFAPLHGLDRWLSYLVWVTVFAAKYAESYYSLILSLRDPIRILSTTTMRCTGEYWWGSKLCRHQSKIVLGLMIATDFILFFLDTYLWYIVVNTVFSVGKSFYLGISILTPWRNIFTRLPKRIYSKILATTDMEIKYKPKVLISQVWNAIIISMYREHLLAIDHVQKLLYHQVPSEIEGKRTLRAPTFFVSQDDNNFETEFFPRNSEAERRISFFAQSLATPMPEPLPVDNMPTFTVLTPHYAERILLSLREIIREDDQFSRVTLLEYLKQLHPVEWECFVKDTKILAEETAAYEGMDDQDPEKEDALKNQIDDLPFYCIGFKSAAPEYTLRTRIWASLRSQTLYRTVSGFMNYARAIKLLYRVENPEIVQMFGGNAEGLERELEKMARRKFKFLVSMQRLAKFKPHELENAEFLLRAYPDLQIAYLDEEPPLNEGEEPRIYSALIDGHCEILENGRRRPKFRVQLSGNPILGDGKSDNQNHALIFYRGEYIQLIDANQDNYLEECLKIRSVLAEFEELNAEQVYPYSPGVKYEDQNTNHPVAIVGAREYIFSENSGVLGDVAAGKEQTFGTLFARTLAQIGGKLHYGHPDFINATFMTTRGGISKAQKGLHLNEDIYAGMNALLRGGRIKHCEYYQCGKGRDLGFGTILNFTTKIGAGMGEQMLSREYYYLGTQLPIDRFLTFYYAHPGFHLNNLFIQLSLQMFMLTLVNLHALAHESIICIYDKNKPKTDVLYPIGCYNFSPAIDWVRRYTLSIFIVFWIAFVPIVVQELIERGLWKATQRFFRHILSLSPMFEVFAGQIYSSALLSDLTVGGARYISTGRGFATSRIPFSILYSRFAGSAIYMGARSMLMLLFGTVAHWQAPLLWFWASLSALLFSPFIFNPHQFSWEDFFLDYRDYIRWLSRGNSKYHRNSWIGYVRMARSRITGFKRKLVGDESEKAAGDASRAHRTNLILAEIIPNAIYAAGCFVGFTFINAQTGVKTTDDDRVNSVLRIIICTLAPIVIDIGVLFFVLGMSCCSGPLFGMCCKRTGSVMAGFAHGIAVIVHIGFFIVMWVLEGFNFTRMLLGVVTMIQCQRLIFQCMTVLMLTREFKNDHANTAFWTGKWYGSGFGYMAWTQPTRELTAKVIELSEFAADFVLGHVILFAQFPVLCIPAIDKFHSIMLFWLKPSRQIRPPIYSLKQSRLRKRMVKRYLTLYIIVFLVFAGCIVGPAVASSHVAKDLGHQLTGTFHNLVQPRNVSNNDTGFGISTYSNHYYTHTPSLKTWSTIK

[32] = Inhibition of Candida glabrata isolate 31498 1,3-beta-D-glucan synthase wild type Fks1p/Fks2p F659 deletion mutant; parameters: species or system Nakaseomyces glabratus; outline: as §1
Nakaseomyces glabratus [33] = assay: Antifungal activity against Candida glabrata isolate 218 expressing wild type Fks1p and Fks2p by CLSI method in presence of 50% human serum; assay type: functional; outline: as §2
Nakaseomyces glabratus [34] = assay: Antifungal activity against Candida glabrata isolate 5847 expressing Fks1p S629P mutant and wild type Fks2p by CLSI method in presence of 50% human serum; assay type: functional; outline: as §2

`CC[C@H](C)C[C@H](C)CCCCCCCCC(=O)N[C@H]1C[C@@H](O)[C@@H](NCCN)NC(=O)[C@@H]2[C@@H](O)CCN2C(=O)[C@H]([C@H](O)CCN)NC(=O)[C@H]([C@H](O)[C@@H](O)c2ccc(O)cc2)NC(=O)[C@@H]2C[C@@H](O)CN2C(=O)[C@H]([C@@H](C)O)NC1=O` [CASPOFUNGIN] gave an MIC (Nakaseomyces glabratus [1]) of 4 µg/mL (≈ 3.66 µM), an IC50 [2] of 0.00179 µg/mL (≈ 0.00164 µM) and an IC50 [3] of 4560 nM. The IC50 [4] was 0.00311 µg/mL (≈ 0.00284 µM), the IC50 [5] was 692 nM and the IC50 [6] was 5.2485 µg/mL (≈ 4.8 µM). The MIC (Nakaseomyces glabratus [7]) was 8 µg/mL, the Ratio IC50 (Nakaseomyces glabratus [8]) was 267 and the MIC (Nakaseomyces glabratus [9]) was 0.06 µg/mL (≈ 0.0549 µM). It also gave an IC50 (1,3-beta-glucan synthase [10]) of 973 nM, an MIC (Nakaseomyces glabratus [11]) of 8 µg/mL (≈ 7.32 µM) and an IC50 (1,3-beta-glucan synthase [12]) of 236 nM. It also gave an MIC (Nakaseomyces glabratus [13]) of 8 µg/mL (≈ 7.32 µM), an MIC (Nakaseomyces glabratus [14]) of 8 µg/mL and an MIC (Nakaseomyces glabratus [15]) of 2 µg/mL (≈ 1.83 µM). It also gave an MIC (Nakaseomyces glabratus [16]) of 8 µg/mL, an IC50 (1,3-beta-glucan synthase [17]) of 4680 nM and an MIC (Nakaseomyces glabratus [18]) of 4 µg/mL (≈ 3.66 µM). The MIC (Nakaseomyces glabratus [19]) was 0.06 µg/mL (≈ 0.0549 µM), the MIC (Nakaseomyces glabratus [20]) was 8 µg/mL (≈ 7.32 µM) and the MIC (Nakaseomyces glabratus [21]) was 16 µg/mL. For the same compound, the MIC (Nakaseomyces glabratus [22]) was 8 µg/mL, the MIC (Nakaseomyces glabratus [23]) was 2.52 µg/mL (≈ 2.3 µM) and the MIC (Nakaseomyces glabratus [24]) was 0.12 µg/mL. It also gave an MIC (Nakaseomyces glabratus [25]) of 4 µg/mL (≈ 3.66 µM), an IC50 [26] of 0.00192 µg/mL (≈ 0.00176 µM) and an MIC (Nakaseomyces glabratus [27]) of 0.12 µg/mL. It also gave an MIC (Nakaseomyces glabratus [28]) of 8 µg/mL, an IC50 (1,3-beta-glucan synthase [29]) of 105 nM and an IC50 [30] of 772 nM. It also gave an IC50 [31] of 638 nM, an IC50 [32] of 0.1172 µg/mL (≈ 0.107 µM) and an MIC (Nakaseomyces glabratus [33]) of 0.25 µg/mL. It also gave an MIC (Nakaseomyces glabratus [34]) of 8 µg/mL.
